The subject of data set [1] is A549. Briefly: Induction of morphological changes in human A549 cells assessed as cell shrinking up to 2.5 uM preincubated for 1 hr followed by 0.77 mW/cm2 white light irradiation for 80 mins measured after 24 hrs by phase contrast microscopy. It is filed as functional, cell-based. An outline of the steps:
(§1)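 A549 cells (1×10^5/well) on coverslips given vehicle (0.1% DMSO) or compound (0.625, 1.25, 2.5 µM) for 1 h, then irradiated 80 min (0.77 mW/cm²); kept 24 h in regular medium and examined unstained by phase-contrast microscopy (40× objective); representative fields imaged; experiments done three times.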

Data set [2] can be described thus: Drug uptake in human A549 cells assessed as mean fluorescence intensity at 2.5 uM after 2 hrs by flow cytometry (reference value: 5.4 +/- 1.5). It is filed as ADME, cell-based. Conditions: a549, 2 h.
The test system of data set [3] is A549. Briefly: Induction of apoptosis in human A549 cells assessed as pro-caspase 3 level at 2.5 uM preincubated for 1 hr followed by 0.77 mW/cm2 white light irradiation for 80 mins measured after 4 hrs by immunoblot analysis relative to control. The data set is classed as functional. An outline of the steps:
(§2)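 Whole-cell extracts from A549 cells (1×10^6) treated with 0 or 2.5 µM compound, photo-exposed 80 min, lysed in Tris pH 7.4/NaCl/EDTA/Triton with protease inhibitors; 30 µg protein on 12% SDS-PAGE, nitrocellulose, milk block, caspase-3 antibody overnight 4 °C, HRP secondary, chemiluminescence; band ratio to normal control (=1) after loading-control normalisation.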

Data set [4] can be described thus: Drug uptake in human L-132 cells assessed as mean fluorescence intensity at 2.5 uM after 4 hrs by flow cytometry (reference value: 4.6 +/- 1.2). Conditions: l132, 4 h. The data set is classed as ADME, cell-based. (In general: In flow cytometry, cells or beads pass a laser one at a time.)
Data set [5] can be described thus: Drug uptake in human L-132 cells assessed as mean fluorescence intensity at 2.5 uM after 8 hrs by flow cytometry (reference value: 4.6 +/- 1.2). It is filed as ADME, cell-based. Particulars: l132, 8 h.
Data set [6] in a line: Drug uptake in human L-132 cells assessed as mean fluorescence intensity at 2.5 uM after 2 hrs by flow cytometry (reference value: 4.6 +/- 1.2). Conditions: l132, 2 h. The data set is classed as ADME, cell-based.
Data set [7] deals with A549. Put plainly: Induction of apoptosis in human A549 cells assessed as pro-caspase 3 level at 2.5 uM preincubated for 1 hr followed by 0.77 mW/cm2 white light irradiation for 80 mins measured after 8 hrs by immunoblot analysis relative to control. The data set is classed as functional. An outline of the steps: as §2
(Immunoblotting shows a protein as a band on a membrane.)

Data set [8] relates to A549. Put plainly: Induction of morphological changes in human A549 cells assessed as irregular disruptions in optical diffraction halo preincubated for 1 hr followed by 0.77 mW/cm2 white light irradiation for 80 mins measured after 24 hrs by phase contrast microscopy. It is filed as functional, cell-based. Put shortly: as §1
Data set [9] in a line: Drug uptake in human A549 cells assessed as mean fluorescence intensity at 2.5 uM after 16 hrs by flow cytometry (reference value: 5.4 +/- 1.5). The data set is classed as ADME, cell-based. Conditions: a549, 16 h.
Data set [10] is described as follows: Drug uptake in endoplasmic reticulum of human A549 cells at 100 nM measured up to 4 hrs by ER-Tracker green staining based confocal microscopy. It is filed as ADME, cell-based. Particulars: a549, 4 h, 0.1 µM. An outline of the steps:
(§3)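 Overnight-seeded A549 cells loaded with dye (100 nM), incubation periods 0.5-4 h tested, then ER-Tracker Green (500 nM) or MitoTracker Green (100 nM) for 30 min at 37 °C; washed, confocal imaging: trackers ex 488/em 500-530 nm, dye ex 543/em 560-640 nm; overlap of images judged.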

For data set [11], the species on record is Bos taurus. Briefly: Binding affinity to calf thymus duplex DNA assessed as decrease in intensities of maximum absorption at 50 uM by spectrophotometric titration analysis.
Data set [12] is described as follows: Drug uptake in human A549 cells assessed as mean fluorescence intensity at 2.5 uM after 24 hrs by flow cytometry (reference value: 5.4 +/- 1.5). The data set is classed as ADME, cell-based. Conditions: a549, 24 h.
A short description of data set [13]: Cell cycle arrest in human A549 cells assessed as accumulation at subG1 phase at 2.5 uM preincubated for 1 hr followed by 0.77 mW/cm2 white light irradiation for 80 mins measured after 24 hrs in presence of 50 uM of beta-carotene by propidium iodide staining based flow cytometry (reference value: 8.2 +/- 1.1%). It is filed as functional.
The nature of data set [14]: Photocytotoxicity against human A549 cells assessed as decrease in cell viability preincubated for 1 hr followed by 0.77 mW/cm2 white light irradiation for 80 mins measured after 24 hrs by MTT assay. It is filed as functional, cell-based. Particulars: A549, light or radiation study. An outline of the steps: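 IC50 from MTT: A549 cells (1×10^4/well) given graded compound concentrations 1 h in serum-free DMEM (vehicle ≤0.1% DMSO), washed, photo-exposed 80 min at 0.77 mW/cm², regular medium 24 h; MTT 0.5 mg/mL 6 h, A550; viability relative to vehicle control; four replicates, three experiments, mean ± SEM.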

Data set [15] relates to A549. Briefly: Induction of apoptosis in human A549 cells assessed as pro-caspase 3 level at 2.5 uM preincubated for 1 hr followed by 0.77 mW/cm2 white light irradiation for 80 mins measured after 24 hrs by immunoblot analysis relative to control. The data set is classed as functional. An outline of the steps:
as §2

Data set [16] can be described thus: Induction of apoptosis in human A549 cells assessed as caspase 3 activation at 2.5 uM preincubated measured after 24 hrs under dark condition by immunoblot analysis. It is filed as cell-based. Conditions: a549, 24 h.
Data set [17] is described as follows: Drug uptake in mitochondria of human A549 cells at 100 nM measured up to 4 hrs by Mito-Tracker green staining based confocal microscopy. The data set is classed as ADME. Particulars: a549, 4 h, 0.1 µM. An outline of the steps: as §3
Data set [18] deals with A549. Briefly: Induction of morphological changes in human A549 cells assessed as increase in floating cells without adhering ability up to 2.5 uM preincubated for 1 hr followed by 0.77 mW/cm2 white light irradiation for 80 mins measured after 24 hrs by phase contrast microscopy. It is filed as functional, cell-based. An outline of the steps:
as §1

The nature of data set [19]: Photocytotoxicity against human WI38 cells at 50 uM using 0.77 mW/cm2 white light irradiation by MTT assay. The data set is classed as toxicity, cell-based. Particulars: wi-38, 50 µM. In general terms: Formazan colour is commonly taken as a measure of viable cells.
The test system of data set [20] is A549. Put plainly: Photocytotoxicity in human A549 cells assessed as decrease in cell survival at 2.5 uM preincubated for 1 hr followed by 0.77 mW/cm2 white light irradiation for 80 mins measured after 24 hrs in presence of caspase 9 inhibitor Z-LEHD-FMK by MTT assay. It is filed as functional, cell-based. Put shortly:
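Cells pre-incubated 1 h with caspase-9 inhibitor Z-LEHD-FMK (20 µM), then compound 2.5 µM for 1 h and light 80 min (0.77 mW/cm²); viability at 24 h by MTT; five replicates, mean ± SEM.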

Data set [21] has as its system A549. Put plainly: Induction of apoptosis in human A549 cells assessed as increase in caspase 8 activity at 2.5 uM preincubated for 1 hr followed by 0.77 mW/cm2 white light irradiation for 80 mins measured after 16 hrs by fluorimetric method relative to control. The data set is classed as functional. Put shortly: (§4)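 A549 cells (1×10^6) given compound 2.5 µM for 1 h, then light 80 min; caspase activities measured at 16 h in whole-cell extracts with kits, colorimetric for caspase-3 and fluorimetric for caspase-8; untreated photo-exposed cells as control; five replicates, mean ± SEM.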

Data set [22] relates to A549. Briefly: Induction of apoptosis in human A549 cells assessed as increase in caspase 3 activity at 2.5 uM preincubated for 1 hr followed by 0.77 mW/cm2 white light irradiation for 80 mins measured after 16 hrs by colorimetric method relative to control. The data set is classed as functional. An outline of the steps: as §4
In data set [23] the test system is A549. Briefly: Induction of morphological changes in human A549 cells assessed as changes in cell outline preincubated for 1 hr followed by 0.77 mW/cm2 white light irradiation for 80 mins measured after 24 hrs by phase contrast microscopy. The data set is classed as functional, cell-based. Put shortly:
as §1

The source made the active and inactive calls. The calls are words filed in the database; no cut-off is given here.

One may read the IC50 as the point on the concentration scale where inhibition reaches its midpoint. As to `CCC1=C(C)C2=C(C)c3c(C)c(CC)c(C)n3[B-](F)(F)[N+]2=C1/C=C/c1ccc(O[C@H]2O[C@H](CO)[C@@H](O)[C@H](O)[C@H]2O)cc1`, the result in data set [1], in data set [11], in data set [18] and in data set [20] was Active. Further, the Flu intensity in data set [2] is 95.3 to 98.5; in [4], 56.8; in data set [5] it was 49.5; in data set [6], 63.5; in data set [9] it was 41.6 to 52.5; in [12], 46.7. Also, the “fold change (FC)” value in data set [3] is 0.8; in data set [7] it was 0.8; in [15], 0.2; in data set [21] it was 6.2; in data set [22], 2.9. In addition, the Activity entry in [8] is “Dose-dependent effect”; in data set [13], 51.8%; in data set [16], “Non-Toxic”; in [19], 5 to 7%; in data set [23], “Dose-dependent effect”. Also, the Drug uptake entry in data set [10] and in data set [17] was “Active” throughout. Further, the IC50 in [14] worked out at 2700 nM.

The values are drawn from ChEMBL document CHEMBL3865807, “Syntheses and photodynamic activity of some glucose-conjugated BODIPY dyes” (Eur J Med Chem, 2016).
